Test results: PMC10849882 (The Journal of Cell Biology, 2024)

Key:
IMPDH1(595)-Y12A-S477D = IMPDH1(595)-Y12A-S477D (Homo sapiens, UniProt P20839, S477D/Y12A); assay: IMPDH1 activity assay, GTP inhibition; type: biochemical
Procedure, shortened: (§1)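 Enzyme at 1 µM in pH 7.0 HEPES/KCl/DTT activity buffer, preincubated 30 min at 20°C with 1 mM ATP, 1 mM IMP, 1 mM MgCl2 and graded GTP. Reaction started with 300 µM NAD+. NADH followed at 340 nm (25°C, per minute, 15 min) against a standard curve. Specific activity from the 2–7 min slope; three measurements per point. IC50 and Hill coefficient from a least-squares four-parameter fit, 90% confidence intervals.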

IMPDH1(546)-S477D = IMPDH1(546)-S477D (Homo sapiens, UniProt P20839, S477D); assay: IMPDH1 activity assay, GTP inhibition; type: biochemical
Procedure, shortened: (§2)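 Recombinant human retinal-variant enzyme (E. coli BL21(DE3), 6xHis-SUMO tag removed by ULP1, gel filtration). Enzyme diluted ≥100-fold to 1 µM in pH 7.0 HEPES/KCl/DTT buffer. Preincubated 30 min at 20°C with 1 mM ATP, 1 mM IMP, 1 mM MgCl2 and varying GTP. Started with 300 µM NAD+. NADH read at A340, 25°C, each minute for 15 min. Rate from a 2–7 min slope. Triplicate; four-parameter variable-slope fit with 90% CI.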

IMPDH1(595)-WT = IMPDH1(595)-WT (Homo sapiens, UniProt P20839); assay: IMPDH1 activity assay, GTP inhibition; type: biochemical
Procedure, shortened: as §2

IMPDH1(546)-Y12A-S477D = IMPDH1(546)-Y12A-S477D (Homo sapiens, UniProt P20839, S477D/Y12A); assay: IMPDH1 activity assay, GTP inhibition; type: biochemical
Procedure, shortened: as §1

IMPDH1(546)-WT = IMPDH1(546)-WT (Homo sapiens, UniProt P20839); assay: IMPDH1 activity assay, GTP inhibition; type: biochemical
Procedure, shortened: as §2

IMPDH1(546)-Y12A = IMPDH1(546)-Y12A (Homo sapiens, UniProt P20839, Y12A); assay: IMPDH1 activity assay, GTP inhibition; type: biochemical
Procedure, shortened: as §1

IMPDH1(595)-Y12A = IMPDH1(595)-Y12A (Homo sapiens, UniProt P20839, Y12A); assay: IMPDH1 activity assay, GTP inhibition; type: biochemical
Procedure, shortened: as §1

IMPDH1(595)-S477D = IMPDH1(595)-S477D (Homo sapiens, UniProt P20839, S477D); assay: IMPDH1 activity assay, GTP inhibition; type: biochemical
Procedure, shortened: as §2

HeLa cells = assay: Ribavirin-induced IMPDH filament assembly in cells, immunofluorescence; type: cell-based, human; conditions: 1 mM ribavirin for 2 h
Procedure, shortened: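 HeLa (ATCC CCL-2) in DMEM/10% FBS, 37°C, 5% CO2. Seeded 4×10^4 cells/well on chambered glass slides and transfected next day with 328 ng plasmid (TransIT-HeLaMONSTER). After 48 h, fixed in 4% paraformaldehyde and Triton-permeabilised. Stained with anti-IMPDH2 (endogenous plus transfected), anti-FLAG and DAPI. Imaged by widefield 40×. Two biological replicates, ≥100 cells counted per condition.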

[1] = Hill coefficient of GTP inhibition curve

Sequence of IMPDH1(546)-WT (P20839 1-509 limits assumed): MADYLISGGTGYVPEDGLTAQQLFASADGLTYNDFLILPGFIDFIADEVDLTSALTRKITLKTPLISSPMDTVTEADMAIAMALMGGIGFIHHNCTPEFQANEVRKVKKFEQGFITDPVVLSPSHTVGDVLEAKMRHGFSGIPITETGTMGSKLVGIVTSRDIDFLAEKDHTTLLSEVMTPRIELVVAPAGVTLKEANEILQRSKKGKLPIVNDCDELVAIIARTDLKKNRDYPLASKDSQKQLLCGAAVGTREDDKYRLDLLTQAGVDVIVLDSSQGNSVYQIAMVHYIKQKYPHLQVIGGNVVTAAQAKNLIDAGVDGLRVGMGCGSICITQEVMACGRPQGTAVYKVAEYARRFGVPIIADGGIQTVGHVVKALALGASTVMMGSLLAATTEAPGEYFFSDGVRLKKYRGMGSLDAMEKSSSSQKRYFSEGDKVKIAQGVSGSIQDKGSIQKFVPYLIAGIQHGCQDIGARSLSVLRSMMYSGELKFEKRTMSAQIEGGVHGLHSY
Sequence of IMPDH1(595)-Y12A-S477D (P20839 1-509 Y12A/S477D): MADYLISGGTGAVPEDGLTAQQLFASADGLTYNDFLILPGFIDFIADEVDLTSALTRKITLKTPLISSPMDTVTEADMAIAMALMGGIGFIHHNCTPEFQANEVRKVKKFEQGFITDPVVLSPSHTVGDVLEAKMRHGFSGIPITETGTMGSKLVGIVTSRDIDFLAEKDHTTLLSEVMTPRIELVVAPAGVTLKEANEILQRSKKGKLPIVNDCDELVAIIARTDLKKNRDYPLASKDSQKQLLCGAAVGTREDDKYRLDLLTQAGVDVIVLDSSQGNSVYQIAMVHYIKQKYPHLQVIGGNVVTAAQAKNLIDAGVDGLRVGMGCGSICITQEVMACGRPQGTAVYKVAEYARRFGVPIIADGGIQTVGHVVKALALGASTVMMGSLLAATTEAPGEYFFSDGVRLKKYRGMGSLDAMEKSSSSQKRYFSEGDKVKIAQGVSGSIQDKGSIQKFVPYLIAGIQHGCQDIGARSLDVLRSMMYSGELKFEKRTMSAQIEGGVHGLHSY
Sequence of IMPDH1(546)-Y12A-S477D (P20839 1-509 Y12A/S477D): as above
Sequence of IMPDH1(546)-S477D (P20839 1-509 S477D): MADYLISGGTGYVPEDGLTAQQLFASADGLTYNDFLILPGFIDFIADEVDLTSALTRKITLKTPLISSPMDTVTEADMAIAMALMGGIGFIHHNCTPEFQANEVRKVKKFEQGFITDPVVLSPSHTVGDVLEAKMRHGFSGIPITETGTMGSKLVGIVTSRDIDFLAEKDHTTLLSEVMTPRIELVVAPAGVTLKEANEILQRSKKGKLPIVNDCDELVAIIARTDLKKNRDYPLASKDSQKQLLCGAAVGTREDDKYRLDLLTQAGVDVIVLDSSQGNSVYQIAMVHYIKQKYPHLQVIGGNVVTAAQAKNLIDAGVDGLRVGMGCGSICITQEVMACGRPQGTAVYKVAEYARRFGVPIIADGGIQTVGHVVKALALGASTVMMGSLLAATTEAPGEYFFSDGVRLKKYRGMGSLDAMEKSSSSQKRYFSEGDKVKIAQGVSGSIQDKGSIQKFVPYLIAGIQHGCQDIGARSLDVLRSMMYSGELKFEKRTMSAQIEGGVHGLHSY
Sequence of IMPDH1(595)-S477D (P20839 1-509 S477D): as above
Sequence of IMPDH1(595)-Y12A (P20839 1-509 Y12A): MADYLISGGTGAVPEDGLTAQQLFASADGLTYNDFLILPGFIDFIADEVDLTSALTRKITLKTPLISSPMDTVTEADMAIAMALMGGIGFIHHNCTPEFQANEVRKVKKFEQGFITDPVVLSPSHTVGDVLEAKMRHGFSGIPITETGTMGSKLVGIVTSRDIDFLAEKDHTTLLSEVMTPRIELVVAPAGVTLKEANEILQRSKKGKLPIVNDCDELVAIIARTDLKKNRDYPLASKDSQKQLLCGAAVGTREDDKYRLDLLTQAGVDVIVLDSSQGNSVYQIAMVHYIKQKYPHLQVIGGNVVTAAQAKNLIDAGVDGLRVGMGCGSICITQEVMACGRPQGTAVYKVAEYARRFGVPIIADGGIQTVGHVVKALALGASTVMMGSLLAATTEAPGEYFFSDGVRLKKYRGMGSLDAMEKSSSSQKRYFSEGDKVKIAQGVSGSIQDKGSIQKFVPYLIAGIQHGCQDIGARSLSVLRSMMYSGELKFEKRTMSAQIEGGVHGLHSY
Sequence of IMPDH1(546)-Y12A (P20839 1-509 Y12A): as above
Sequence of IMPDH1(595)-WT (P20839 1-558 isoform P20839-3 limits assumed): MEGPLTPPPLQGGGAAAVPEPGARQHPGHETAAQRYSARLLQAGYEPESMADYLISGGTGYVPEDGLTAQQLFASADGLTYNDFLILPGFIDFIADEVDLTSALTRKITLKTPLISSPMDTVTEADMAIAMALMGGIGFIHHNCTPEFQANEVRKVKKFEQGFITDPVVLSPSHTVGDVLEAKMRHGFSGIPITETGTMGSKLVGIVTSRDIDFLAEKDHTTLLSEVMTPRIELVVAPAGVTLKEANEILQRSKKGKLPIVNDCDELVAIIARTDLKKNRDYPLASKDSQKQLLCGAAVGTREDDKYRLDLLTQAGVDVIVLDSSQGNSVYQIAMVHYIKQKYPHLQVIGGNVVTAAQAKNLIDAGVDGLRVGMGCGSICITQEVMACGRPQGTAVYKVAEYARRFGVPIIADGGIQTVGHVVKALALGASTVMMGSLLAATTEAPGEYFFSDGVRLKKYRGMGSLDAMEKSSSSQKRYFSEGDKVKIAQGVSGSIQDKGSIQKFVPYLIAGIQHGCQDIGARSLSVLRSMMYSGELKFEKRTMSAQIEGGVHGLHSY

| SMILES | IC50 (IMPDH1(595)-Y12A-S477D) [µM] | Hill best-fit (IMPDH1(595)-Y12A-S477D; [1]) | IC50 (IMPDH1(546)-S477D) [µM] | Hill best-fit (IMPDH1(546)-S477D; [1]) | IC50 (IMPDH1(595)-WT) [µM] | Hill best-fit (IMPDH1(595)-WT; [1]) | IC50 (IMPDH1(546)-Y12A-S477D) [µM] | Hill best-fit (IMPDH1(546)-Y12A-S477D; [1]) | IC50 (IMPDH1(546)-WT) [µM] | Hill best-fit (IMPDH1(546)-WT; [1]) | IC50 (IMPDH1(546)-Y12A) [µM] | Hill best-fit (IMPDH1(546)-Y12A; [1]) | IC50 (IMPDH1(595)-Y12A) [µM] | Hill best-fit (IMPDH1(595)-Y12A; [1]) | IC50 (IMPDH1(595)-S477D) [µM] | Hill best-fit (IMPDH1(595)-S477D; [1]) | Percentage of transfected cells containing filaments (HeLa cells; cells transfected with FLAG-tagged IMPDH1(546)-S477A) [%] | Percentage of transfected cells containing filaments (HeLa cells; cells transfected with FLAG-tagged IMPDH1(546)-S477D) [%] | Percentage of transfected cells containing filaments (HeLa cells; cells transfected with FLAG-tagged IMPDH1(595)-S477D) [%] |
| --- | --- | --- | --- | --- | --- | --- | --- | --- | --- | --- | --- | --- | --- | --- | --- | --- | --- | --- | --- |
| Nc1nc2c(ncn2[C@@H]2O[C@H](COP(=O)(O)OP(=O)(O)OP(=O)(O)O)[C@@H](O)[C@H]2O)c(=O)[nH]1 [GTP, guanosine triphosphate] | 464 | 4.1 | 486 | 3.7 | 1150 | 2.3 | 458 | 4.2 | 757 | 4.6 | 538 | 4.0 | 473 | 4.5 | 603 | 3.7 | – | – | – |
| NC(=O)c1ncn([C@@H]2O[C@H](CO)[C@@H](O)[C@H]2O)n1 [ribavirin] | – | – | – | – | – | – | – | – | – | – | – | – | – | – | – | – | 100 | 2 | 2 |
